Laboratory results published in ChEMBL document CHEMBL1143844, “Biochemical studies on the mechanism of human immunodeficiency virus type 1 reverse transcriptase resistance to 1-(beta-D-dioxolane)thymine triphosphate” (Antimicrob Agents Chemother, 2007).

Assays:
[1] = Inhibition of HIV1 reverse transcriptase wild type HXB2(a) in presence of 3.2 mM ATP by prA/odT assay; set-up: species or system Human immunodeficiency virus 1
[2] = Inhibition of HIV1 reverse transcriptase wild type HXB2(a) by heteropolymeric DNA polymerase assay; set-up: species or system Human immunodeficiency virus 1
Method in brief: (§1)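 Heteropolymeric assay without ATP: plate-bound 18-mer DNA primer (~110 nM) with 50-mer 5′-A12-(GTCA)5 template (190 nM). dATP, dGTP, dCTP and BrdUTP at 1.0 μM each, in HEPES 50 mM pH 7.3, MgCl2 10 mM. RT 30–100 pM, 33°C for 180 min, then NaOH dehybridization and anti-BrdU-AP tracer read at 405 nm. IC50 from seven triphosphate concentrations; two to four runs in duplicate.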

[3] = Inhibition of HIV1 reverse transcriptase 41L/67N/70R/210W/215Y mutant in presence of 3.2 mM ATP by prA/odT assay; set-up: species or system Human immunodeficiency virus 1
Method in brief: (§2)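 Buffer: 50 mM HEPES pH 7.3, 10 mM MgCl2, 0.5% Triton X-100, 0.1 mg/ml BSA. Incubation 180 min at 33°C. Product detected with AP-conjugated anti-BrdU at 405 nm. […] Ki from four inhibitor levels. At least two experiments in duplicate.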

[4] = Inhibition of HIV1 reverse transcriptase 41L/69S-SG/184V/210W/215Y mutant in presence of 5 mM ATP by heteropolymeric DNA polymerase assay; set-up: species or system Human immunodeficiency virus 1
Method in brief: (§3)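 Heteropolymeric DNA polymerase assay with ATP added at 5 mM. Purified HIV-1 RT at 30–100 pM acts on a plate-bound DNA primer with a 5′-A12-(GTCA)5-3′ template. dATP, dGTP, dCTP and BrdUTP at 1.0 μM each. Incubation 180 min at 33°C. BrdUMP incorporation read via anti-BrdU-AP at 405 nm after NaOH dehybridization. IC50 from seven inhibitor concentrations, at least two experiments in duplicate.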

[5] = Inhibition of HIV1 reverse transcriptase 41L/69S-SG/184V/210W/215Y mutant by heteropolymeric DNA polymerase assay; set-up: species or system Human immunodeficiency virus 1
Method in brief: (§4)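 Purified p66/p51 HIV-1 RT, or p66 homodimer for 65R, at 30–100 pM (about 1.5–4.5 mU/well). Plate-bound 18-mer DNA primer on a 50-base 5′-A12-(GTCA)5-3′ DNA template. dATP, dGTP, dCTP and BrdUTP at 1.0 μM each, no ATP. Buffer: HEPES 50 mM pH 7.3, 10 mM MgCl2. Incubation 180 min at 33°C, NaOH dehybridization, anti-BrdU-AP tracer, A405. IC50 from seven inhibitor concentrations, at least two experiments in duplicate.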

[6] = Inhibition of HIV1 HXB2 reverse transcriptase 41L/67N/70R/215Y/219Q mutant by heteropolymeric DNA polymerase assay
[7] = Inhibition of HIV1 reverse transcriptase wild type HXB2(b) by heteropolymeric DNA polymerase assay; set-up: species or system Human immunodeficiency virus 1; method in brief: as §1
[8] = Inhibition of HIV1 reverse transcriptase 41L/67N/70R/210W/215Y mutant by heteropolymeric DNA polymerase assay; set-up: species or system Human immunodeficiency virus 1; method in brief: as §4
[9] = Inhibition of HIV1 reverse transcriptase 41L/67N/70R/215Y/219Q mutant in presence of 3.2 mM ATP by prA/odT assay; set-up: species or system Human immunodeficiency virus 1; method in brief: as §2
[10] = Inhibition of HIV1 reverse transcriptase wild type HXB2(a) in presence of 20 uM dNTP by heteropolymeric DNA polymerase assay; set-up: species or system Human immunodeficiency virus 1
Method in brief: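 Heteropolymeric DNA assay containing 5 mM ATP on the 5′-A12-(GTCA)5 template, with each dNTP (BrdUTP in place of TTP) at 1 μM or, in the modified version, 20 μM. Mean IC50 from at least two runs in duplicate.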

[11] = Inhibition of HIV1 reverse transcriptase wild type HXB2(a) in presence of 5'-A12-(GACT)5-3' by heteropolymeric DNA polymerase assay; set-up: species or system Human immunodeficiency virus 1
Method in brief: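 Heteropolymeric DNA assay with 5 mM ATP and dNTPs (BrdUTP replacing TTP) at 1.0 μM, using an alternative template repeat, 5′-A12-(GACT)5-3′. Run at 33°C for 180 min, followed by NaOH dehybridization and anti-BrdU-AP detection at 405 nm. IC50 reported in μM as the mean of at least two runs in duplicate.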

[12] = Inhibition of HIV1 reverse transcriptase 41L/67N/70R/184V/210W/215Y mutant by heteropolymeric DNA polymerase assay; set-up: species or system Human immunodeficiency virus 1; method in brief: as §4
[13] = Inhibition of HIV1 reverse transcriptase 41L/67N/70R/210W/215Y mutant in presence of 5'-A12-(GTCA)5-3' by heteropolymeric DNA polymerase assay; set-up: species or system Human immunodeficiency virus 1
Method in brief: (§5)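 DNA polymerase assay with 5 mM ATP and 1 μM each dATP, dGTP, dCTP and BrdUTP. The 50-base DNA template carries a 5′-A12 tail with a (GTCA)5 or (GACT)5 repeat. IC50 from at least two experiments in duplicate. Fold change is relative to wild-type RT on the same template.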

[14] = Inhibition of HIV1 reverse transcriptase 41L/67N/70R/210W/215Y mutant in presence of 5 mM ATP by heteropolymeric DNA polymerase assay; set-up: species or system Human immunodeficiency virus 1
Method in brief: as §3, with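 “33°C.” for “33°C. BrdUMP incorporation read via anti-BrdU-AP at 405 nm after NaOH dehybridization.”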

[15] = Inhibition of HIV1 reverse transcriptase 41L/69S-SG/210W/215Y mutant in presence of 5'-A12-(GACT)5-3' by heteropolymeric DNA polymerase assay
[16] = Inhibition of HIV1 reverse transcriptase 41L/67N/70R/210W/215Y mutant in presence of 1 uM dNTP by heteropolymeric DNA polymerase assay; set-up: species or system Human immunodeficiency virus 1
Method in brief: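 DNA polymerase assay with 5 mM ATP and purified HIV-1 RT (HXB2 background) on a plate-bound primer with a 5′-A12-(GTCA)5-3′ template. Each dNTP (dATP, dGTP, dCTP, BrdUTP) is set at either 1 μM or 20 μM. IC50 from at least two experiments in duplicate. Fold change is relative to wild-type RT at the same dNTP level.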

[17] = Inhibition of HIV1 reverse transcriptase 41L/67N/70R/210W/215Y mutant in presence of 5'-A12-(GACT)5-3' by heteropolymeric DNA polymerase assay; set-up: species or system Human immunodeficiency virus 1
Method in brief: as §5, with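 “repeat. Incubation 180 min at 33°C, NaOH dehybridization, anti-BrdU-AP detection at 405 nm.” for “repeat.”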

Structure (SMILES) | Ki [1] | IC50 [2] | Ki [3] | IC50 [4] | IC50 [5] | IC50 [6] | IC50 [7] | IC50 [8] | Ki [9] | IC50 [10] | IC50 [11] | IC50 [12] | IC50 [13] | IC50 [14] | IC50 [15] | IC50 [16] | IC50 [17]
Cc1cn([C@H]2C[C@H](N=[N+]=[N-])[C@@H](COP(=O)(O)OP(=O)(O)OP(=O)(O)O)O2)c(=O)[nH]c1=O [ZIDOVUDINE TRIPHOSPHATE] | 5.4 nM | 180 nM | 130 nM | 1200 nM | 210 nM | 190 nM | 200 nM | 140 nM | 95 nM | – | – | – | – | – | – | – | –
C[C@H](Cn1cnc2c(N)ncnc21)OCP(=O)(O)OP(=O)(O)OP(=O)(O)O | – | 1600 nM | – | – | – | – | – | 1400 nM | – | 19000 nM | 2800 nM | 1400 nM | 13000 nM | 13000 nM | 17000 nM | 13000 nM | 8600 nM
Cc1cn([C@H]2CO[C@@H](COP(=O)(O)OP(=O)(O)OP(=O)(O)O)O2)c(=O)[nH]c1=O | 2.8 nM | – | 13 nM | 1400 nM | 220 nM | 130 nM | 120 nM | – | 11 nM | 2000 nM | 310 nM | 160 nM | 500 nM | 500 nM | 780 nM | 500 nM | 400 nM
